Results: ChEMBL document CHEMBL1811825, “Synthesis and antiviral evaluation of 9-(S)-[3-alkoxy-2-(phosphonomethoxy)propyl]nucleoside alkoxyalkyl esters: inhibitors of hepatitis C virus and HIV-1 replication” (Bioorg Med Chem, 2011)

Assays:
[1] = Cytotoxicity against human Huh7.5.1 cells by fluorescent cell viability assay; assay type: cell-based, Huh-7
[2] = system: Hepatitis C virus; test: Antiviral activity against Hepatitis C virus genotype 1b infected in human Huh-7.5.1 cells after 48 to 72 hrs by luciferase reporter assay; assay type: functional, organism-based, Hepacivirus hominis
[3] = system: MT2; test: Cytotoxicity against human MT2 cells after 72 hrs by propidium iodide staining-based flow cytometry; assay type: cell-based; details: mt2, 72 h
[4] = system: Hepatitis C virus; test: Antiviral activity against HCV JFH-1 infected in human Huh-7.5.1 cells after 48 to 72 hrs by luciferase reporter assay; assay type: functional, organism-based, Hepacivirus hominis; details: JFH-1, Huh-7.5.1
[5] = system: Human immunodeficiency virus 1; test: Antiviral activity against HIV-1 LAI infected in human MT2 cells assessed as p24 antigen production after 4 days by ELISA; assay type: functional, organism-based; details: Human immunodeficiency virus 1, LAI, MT2, 96 h
Procedure, shortened: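 MT-2 cells in RPMI 1640 with 10% FBS, 10 mM HEPES, penicillin/streptomycin, inoculated with HIV-1 LAI at MOI 0.001 TCID50/cell; threefold serial drug dilutions, three wells each.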

[6] = system: Cowpox virus; test: Antiviral activity against Cowpox virus infected in human HFF cells after 3 days by Plaque reduction assay; assay type: functional, organism-based; details: 72 h
[7] = system: Human betaherpesvirus 5; test: Antiviral activity against Human cytomegalovirus infected in human HFF cells after 8 days by Plaque reduction assay; assay type: functional, organism-based; details: Human betaherpesvirus 5, HFF, 192 h
[8] = system: Vaccinia virus; test: Antiviral activity against Vaccinia virus infected in human HFF cells after 3 days by Plaque reduction assay; assay type: functional, organism-based; details: Orthopoxvirus vaccinia, 72 h
[9] = system: Human alphaherpesvirus 1; test: Antiviral activity against Human herpesvirus 1 infected in human HFF cells after 3 days by Plaque reduction assay; assay type: functional, organism-based; details: Human alphaherpesvirus 1, HFF, 72 h
[10] = Selectivity index, ratio of CC50 for human Huh7.5.1 cells to EC50 for HCV genotype1b in human Huh-7.5.1 cells; assay type: functional, Huh-7
[11] = Selectivity index, ratio of CC50 for human Huh7.5.1 cells to EC50 for HCV JFH-1 in human Huh-7.5.1 cells; assay type: functional, Huh-7
[12] = Selectivity index, ratio of CC50 for human MT2 cells to EC50 for HIV-1 LAI infected in human MT2 cells; assay type: toxicity, cell-based; details: read-out: Ratio CC50/EC50

SMILES	CC50 ([1]; Huh7.5.1 cells) [µM]	EC50 [2] [µM]	CC50 [3] [µM]	EC50 [4] [µM]	EC50 [5] [nM]	EC50 [6] [µM]	EC50 [7] [µM]	EC50 [8] [µM]	EC50 [9] [µM]	CC50 ([1]; huh-7) [µM]	Ratio CC50/EC50 [10]	Ratio CC50/EC50 [11]	selectivity ratio [12]
CCCCCCCCCCCCCCCCCCOCCOP(=O)(O)CO[C@@H](COC)Cn1cnc2c(N)nc(N)nc21	> 150	25.6	19.7	25.8	40								
CCCCCCCCCCCCCCCCOCCCOP(=O)(O)CO[C@H](COC)Cn1cnc2c(N)ncnc21	> 150	2.36	32	4.64	200								
CCCCCCCCCCCCCCCCCCOCCOP(=O)(O)CO[C@H](COC)Cn1cnc2c(N)ncnc21	> 150	1.43		2.38	30	> 20	1.55	18.3	45.7				
CCCCCCCCCCCCCCCCOCCCOP(=O)(O)COC(COC(C)C)Cn1cnc2c(N)ncnc21 (racemic)		51.2	30.3	98.8	> 10000					100			
CCCCCCCCCCCCCCCCOCCCOP(=O)(O)CO[C@H](COC)Cn1cnc2c(OC)nc(N)nc21	> 150	18.1	34.3	17.4	> 10000								
CCCCCCCCCCCCCCCCOCCCOP(=O)(O)CO[C@H](COC)Cn1cnc2c(OC)ncnc21	> 150	8.9	22	12.5	> 10000								
CCCCCCCCCCCCCCCCCCOCCOP(=O)([O-])CO[C@@H](COC)Cn1cnc2c(=O)[nH]c(N)nc21.[Na+]	> 150	12.6	44	12.4	< 0.01						>11.9	>12.1	> 4.4e+06
CCCCCCCCCCCCCCCCCCOCCOP(=O)(O)CO[C@@H](COC)Cn1cnc2c(N)ncnc21	> 150	4.65		5.33	4800								
CCCCCCCCCCCCCCCCOCCCOP(=O)(O)COC(COCC)Cn1cnc2c(N)ncnc21 (racemic)		7.59	23.6	8.87	> 10000					99			
CCCCCCCCCCCCCCCCCCOCCOP(=O)(O)CO[C@H](COC)Cn1cnc2c(N)nc(N)nc21		20.1	18	21.4	230					99			
CCCCCCCCCCCCCCCCCCOCCOP(=O)(O)CO[C@H](COC)Cn1ccc(N)nc1=O	> 150	> 150	60.7	> 150	12700								4.8
CCCCCCCCCCCCCCCCOCCCOP(=O)([O-])COC(COCC)Cn1cnc2c(=O)[nH]c(N)nc21.[Na+] (racemic)	> 150	25.5	14.9	13.2	> 10000						>5.88	>11.4	
CCCCCCCCCCCCCCCCOCCCOP(=O)([O-])COC(COCC)Cn1cnc2c(N)nc(N)nc21.[Na+] (racemic)	> 150	18.2	30.7	19.5	> 10000						>8.2	>7.69	
CCCCCCCCCCCCCCCCOCCCOP(=O)(O)CO[C@H](COC)Cn1cnc2c(N)nc(N)nc21		21.3	22.7	23.6	4600					91.5			
CCCCCCCCCCCCCCCCCCOCCOP(=O)(O)CO[C@H](CO)Cn1cnc2c(N)ncnc21		1.55	0.033	1.65	0.1				< 0.0001	35.6			
CCCCCCCCCCCCCCCCOCCCOP(=O)(O)CO[C@H](COC)Cn1cnc2c(=O)[nH]c(N)nc21	> 150	22	29.3	24.8	2030								
CCCCCCCCCCCCCCCCCCOCCOP(=O)([O-])CO[C@H](COC)Cn1cnc2c(=O)[nH]c(N)nc21.[Na+]	> 150	8.26	25	10.7	200						>18.2	>14	125
